Measured values published in paper PMC6586034 (Clinical Pharmacology in Drug Development, 2018).
“Also recorded” adds a separate entry of the source. Like-named read-outs stand apart in the source and are kept apart here. Each block holds one compound with its values, some of them ahead of it.

Columns and labels:
URAT1 = conditions: cited from earlier work; for URAT1 activity: metabolites of verinurad
[1] = human; cited from earlier work
[2] = assay type: in vivo, human; conditions: for Tmax: male, human, plasma, po
How it was run: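 Healthy men (18–65 y, sUA ≥4.5 mg/dL) took oral doses once daily, about 30–35 min after a moderate-fat breakfast. […] Plasma was sampled predose to 24 h on days 7, 14 and 21. Acetonitrile precipitation with deuterated internal standard, then LC/MS/MS (LLOQ 0.100 ng/mL). Log GMRs (90% CI) for single agent vs day 14 came from a mixed-effects model.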

[3] = assay type: in vivo, human
How it was run: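 Urine was collected as total catch over 0–6, 6–12 and 12–24 h postdose on days 7 (alone), 14 (combination) and 21, under once-daily oral dosing in healthy men. Verinurad was measured by LC/MS/MS, linear 2.00–1000 ng/mL. Ae0-24, fe0-24 and CLR0-24 were derived. Log-transformed parameters were compared as geometric mean ratios with 90% CI using a mixed-effects model (treatment fixed, subject random).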

uric acid = assay: Urinary uric acid pharmacodynamics; assay type: in vivo, human; conditions: arithmetic mean (95%CI); for AeUR, % Change From baseline / CLUR, % Change From baseline / FEUA, % Change From baseline: day 7 of treatment vs day −1
major CYPs = conditions: ref Ardea Biosciences, Inc., data on file; cited from earlier work
Safety/tolerability = assay type: in vivo, human; conditions: for Tolerability: multiple once-daily oral doses, alone or in combination, healthy adult males; for Subjects with an increase from baseline in serum creatinine (sCr): none had sCr ≥1.5 × baseline
serum urate (sUA) = assay: Serum urate pharmacodynamics; assay type: in vivo, human; conditions: for Change in sUA at 24 hours: steady state, 24 hours postdose
How it was run: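 Healthy men were dosed orally once daily, each drug alone for 7 days, and serum was sampled predose to 24 h postdose on days 1, 7, 14 and 21. A central laboratory assayed serum urate. Baseline was the mean of all day −1 values. Maximum percentage change from baseline was taken per subject and averaged per group. A mixed-effects model used treatment as fixed effect, baseline as covariate and subject as random effect.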

[4] = assay type: in vivo, human; conditions: febuxostat 80 mg + verinurad 2.5 mg
[5] = verinurad 2.5 mg combined with febuxostat 80 mg vs alone
[6] = VERU 2.5 mg + FBX 80 mg once daily oral, day 14, geometric mean
[7] = VERU 2.5 mg + FBX 80 mg once daily oral, day 14, mean (SD)
[8] = VERU 2.5 mg once daily oral alone, day 7 or 21, geometric mean
[9] = VERU 2.5 mg once daily oral alone, day 7 or 21, mean (SD)
[10] = VERU 10 mg + FBX 40 mg once daily oral, day 14, geometric mean
[11] = VERU 10 mg + FBX 40 mg once daily oral, day 14, mean (SD)
[12] = VERU 10 mg once daily oral alone, day 7 or 21, geometric mean
[13] = VERU 10 mg once daily oral alone, day 7 or 21, mean (SD)
[14] = VERU 2.5 mg once daily, Day 7 of Treatment (0 to 24 Hours)
[15] = verinurad 2.5 mg once daily alone
[16] = verinurad 10 mg once daily alone
[17] = febuxostat 40 mg once daily alone
[18] = febuxostat 80 mg once daily alone

Compound: CC(C)(Sc1ccncc1-c1ccc(C#N)c2ccccc12)C(=O)OC1OC(C(=O)O)C(O)C(O)C1O (stereo not shown) [M1]
- URAT1 activity (URAT1): devoid of URAT1 activity
- Circulating level in blood relative to verinurad [1]: equimolar to verinurad

- Tmax ([2]; 2.5 mg): 4 h
- Tmax ([2]; 10 mg): 2.75 h
- Increase in AUC0-24 of verinurad [2, 5]: 33%
- Increase in Cmax of verinurad [2, 5]: 25%
- Effect on Tmax of verinurad ([2]; verinurad 2.5 mg in the presence of febuxostat 80 mg): remained unchanged
- Ae0-24 of verinurad (excreted unchanged in urine) [3, 6]: 30.0 [21.6‐41.6] μg
- CLR0-24 of verinurad [3, 6]: 14.4 mL/min
- fe0-24 of verinurad [3, 6]: 1.20%
- Ae0-24 of verinurad (excreted unchanged in urine) ([3]; VERU 2.5 mg + FBX 80 mg once daily oral, day 14, geometric mean, listed as VERU): 30.0 µg
- Ae0-24 of verinurad (excreted unchanged in urine) [3, 7]: 32.3 (12.2) μg
- CLR0-24 of verinurad [3, 7]: 15.4 (5.97) mL/min
- fe0-24 of verinurad [3, 7]: 1.29 (0.490) %
- Ae0-24 of verinurad (excreted unchanged in urine) [3, 8]: 21.2 [14.8‐30.5] μg
- CLR0-24 of verinurad [3, 8]: 13.6 mL/min
- fe0-24 of verinurad [3, 8]: 0.849%
- Ae0-24 of verinurad (excreted unchanged in urine) ([3]; VERU 2.5 mg once daily oral alone, day 7 or 21, geometric mean, listed as VERU): 21.2 µg
- Ae0-24 of verinurad (excreted unchanged in urine) [3, 9]: 23.3 (10.1) μg
- CLR0-24 of verinurad [3, 9]: 15.1 (7.29) mL/min
- fe0-24 of verinurad [3, 9]: 0.932 (0.405) %
- Ae0-24 of verinurad (excreted unchanged in urine) [3, 10]: 97.6 µg
- CLR0-24 of verinurad [3, 10]: 15.2 mL/min
- fe0-24 of verinurad [3, 10]: 0.976%
- Ae0-24 of verinurad (excreted unchanged in urine) [3, 11]: 106 (44.2) μg
- CLR0-24 of verinurad [3, 11]: 16.2 (5.43) mL/min
- fe0-24 of verinurad [3, 11]: 1.06 (0.442) %
- Ae0-24 of verinurad (excreted unchanged in urine) [3, 12]: 86.8 µg
- CLR0-24 of verinurad [3, 12]: 12.4 mL/min
- fe0-24 of verinurad [3, 12]: 0.868%
- Ae0-24 of verinurad (excreted unchanged in urine) [3, 13]: 97.2 (49.7) μg
- CLR0-24 of verinurad [3, 13]: 13.6 (5.04) mL/min
- fe0-24 of verinurad [3, 13]: 0.972 (0.497) %
- Increase in Ae0-24 of verinurad ([3]; verinurad 2.5 mg in the presence of febuxostat 80 mg vs alone): 41%
Compound: CC(C)(Sc1ccncc1-c1ccc(C#N)c2ccccc12)C(=O)O [verinurad, Verinurad]
- Effect of febuxostat 40 mg on plasma exposure / PK parameters of verinurad 10 mg ([2]; once-daily co-administration, healthy males): no effect; also recorded: unaffected; also recorded: not influenced
- Potency in inhibiting URAT1 (URAT1): high potency
- AeUR (amount of uric acid recovered in urine) (uric acid; [14]): 620 (485 to 755) mg
- FEUA (fractional excretion of uric acid) (uric acid; [14]): 7.55 (6.83 to 8.26) %
- AeUR, % Change From baseline (uric acid; VERU 2.5 mg once daily): −21.0%
- CLUR, % Change From baseline (uric acid; VERU 2.5 mg once daily): 10.7 (−7.92 to 29.3) %
- FEUA, % Change From baseline (uric acid; VERU 2.5 mg once daily): 17.2%
- AeUR, % Change From baseline (uric acid; VERU 10 mg once daily): −17.0%
- CLUR, % Change From baseline (uric acid; VERU 10 mg once daily): 65.8 (14.2, 117) %
- FEUA, % Change From baseline (uric acid; VERU 10 mg once daily): 105%
- Inhibition of the major CYPs (major CYPs): does not inhibit
- Tolerability (Safety/tolerability): generally well tolerated
- Subjects with an increase from baseline in serum creatinine (sCr) (Safety/tolerability; verinurad 2.5 mg): 3 subjects
- Subjects with mild headache (only AE considered possibly related to verinurad) (Safety/tolerability; verinurad 10 mg-alone group, resolved without treatment): 1 subject
- Subjects with an increase from baseline in serum creatinine (sCr) (Safety/tolerability; verinurad 10 mg): 2 subjects
- Maximal reduction in serum urate (serum urate (sUA); [15]): 38%
- Mean maximal change from baseline in sUA at steady state (serum urate (sUA); [15]): −37.8%
- Change in sUA at 24 hours (serum urate (sUA); [15]): −19.9%
- Maximal reduction in serum urate (serum urate (sUA); [16]): 56%
- Mean maximal change from baseline in sUA at steady state (serum urate (sUA); [16]): −56.3%
- Change in sUA at 24 hours (serum urate (sUA); [16]): −38.0%

- Effect on Tmax of febuxostat [4]: remained unchanged
Compound: Cc1nc(-c2ccc(OCC(C)C)c(C#N)c2)sc1C(=O)O [febuxostat, Febuxostat, reference compound]
- AeUR, % Change From baseline (uric acid; FBX 40 mg once daily): −64.1%
- CLUR, % Change From baseline (uric acid; FBX 40 mg once daily): −34.4 (−45.3 to −23.5) %
- FEUA, % Change From baseline (uric acid; FBX 40 mg once daily): −24.5%
- AeUR, % Change From baseline (uric acid; FBX 80 mg once daily): −72.4%
- CLUR, % Change From baseline (uric acid; FBX 80 mg once daily): −42.0 (−50.8 to −33.2) %
- FEUA, % Change From baseline (uric acid; FBX 80 mg once daily): −35.2%
- Subjects with an increase from baseline in serum creatinine (sCr) (Safety/tolerability; febuxostat 40 mg): 1 subjects
- Subjects with an increase from baseline in serum creatinine (sCr) (Safety/tolerability; febuxostat 80 mg): 2 subjects
- Tolerability (Safety/tolerability): generally well tolerated
- Maximal reduction in serum urate (serum urate (sUA); [17]): 49%
- Mean maximal change from baseline in sUA at steady state (serum urate (sUA); [17]): −49.1%
- Change in sUA at 24 hours (serum urate (sUA); [17]): −36.9%
- Maximal reduction in serum urate (serum urate (sUA); [18]): 57%
- Mean maximal change from baseline in sUA at steady state (serum urate (sUA); [18]): −57.5%
- Change in sUA at 24 hours (serum urate (sUA); [18]): −45.4%

Compound: CC(C)(Sc1cc[n+]([O-])cc1-c1ccc(C#N)c2ccccc12)C(=O)OC1OC(C(=O)O)C(O)C(O)C1O (stereo not shown) [M8]
- URAT1 activity (URAT1): devoid of URAT1 activity
- Circulating level in blood relative to verinurad [1]: equimolar to verinurad
